Measured values pooled from the literature.
Target: Fibroblast growth factor receptor 2 (FGFR2, Homo sapiens, UniProt P21802)

`C1=C/COCc2cc(ccc2OCCN2CCCC2)Nc2nccc(n2)-c2cccc(c2)COC/1` has a remaining binding of 94% (binding; 0.1 µM).
For `Cc1ccc(NC(=O)c2ccnc(C(F)(F)F)c2)cc1-c1cc(OCCO)nc(N2CCOCC2)c1`, the remaining binding was 91% (binding; competition with immobilised ligand; 1 µM).
`CC(C)S(=O)(=O)c1ccc2nccc(Nc3ccc4sc(C5CCCC5)nc4c3)c2c1` gave an activity vs control of 110% (enzyme activity; inhibitor; 1 µM).
`CCCCC(=O)Nc1ccc(-c2ccc3ncn(CCC)c(=O)c3c2)cn1` has a remaining binding of 86% (binding; competition with immobilised ligand; 0.5 µM).
`CO[C@@H]1[C@H](N(C)C(=O)c2ccccc2)C[C@H]2O[C@]1(C)n1c3ccccc3c3c4c(c5c6ccccc6n2c5c31)C(=O)NC4` has an inhibition of 42% (enzyme activity; inhibitor; 1 µM).
The remaining binding of `CN1CCN(C(=O)c2ccc(NC(=O)Nc3ccc(N(C)c4ccnc(Nc5ccc(CS(C)(=O)=O)cc5)n4)cc3)cc2)CC1` is reported as 99% (binding; competition with immobilised ligand; 1 µM).
With `N#Cc1ccc(NC(=O)Nc2ccccc2)cc1` the remaining binding was 100% (cell-free assay; competition with immobilised ligand; 25 µM).
`C=CC(=O)N1CCC([C@@H]2CCNc3c(C(N)=O)c(-c4ccc(Oc5ccccc5)cc4)nn32)CC1` has an inhibition of 14% (cell-free assay; 1 µM).
The remaining binding of `COc1ccc2oc(-c3ccc4nc(N)oc4c3)c/c(=N\c3ccccc3NC(=O)CCN)c2c1` is reported as 95% (binding; 1 µM).
